Key:
Bone [1] = assay: Half life in iv dosed Sprague-Dawley rat bone administered as single dose using radiolabeled compound; assay type: ADME, organism-based, Bone element; conditions: in vivo
Method in brief: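 Female Sprague Dawley rats, about 13 weeks old on receipt, got a single tail-vein bolus of 5.0 mg/kg conjugate. The dose held 8.90 µCi [3H] and 1.77 µCi [14C] label, in 10% poloxamer 188 brought to pH 8.0 with NaHCO3 and diluted 1:1 with PBS. Groups of 3 were killed at 6 h and 1, 7, 14 and 28 days. Femurs were oxidized and counted, with skeleton taken as 8% of body weight, and label loss from bone gave half-times.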

Bone [2] = assay: Drug uptake in Sprague-Dawley rat bone at 1 mg/kg, iv after 6 hrs; assay type: ADME, organism-based, Bone element; conditions: in vivo
Plasma = assay: Drug metabolism in Sprague-Dawley rat plasma assessed as tritium label liberation in presence of bone powder; assay type: ADME, cell-free
Method in brief: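 Tritiated conjugate was incubated in rat plasma at 37 °C. At fixed times up to 24 h the mixture was stirred with bovine bone powder to adsorb intact conjugate and any cleaved bisphosphonate. The supernatant was then scintillation counted as unbound, liberated tritium.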

[3] = Solubility of the compound in phosphate buffer at 2 mg/ml; assay type: physicochemical
Method in brief: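 Conjugate tested for dissolution at the dosing concentration of 2 mg/mL in PBS alone, then in PBS formulations containing surfactants (PEG400, Tween, Cremaphor). Solutions were judged by visual clarity (homogeneous versus cloudy).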

Bone [4] = assay: Drug uptake in Sprague-Dawley rat bone at 0.2 uci, iv administered as single dose using 14C-labeled compound after 4 hrs; assay type: ADME, organism-based, Bone element; conditions: in vivo
[5] = Stability in rat plasma assessed as parent compound remaining at 100 uM measured after 4 hrs by HPLC analysis (reference value: 49 to 86%); assay type: ADME, cell-free; conditions: read-out: Stability
cathepsin K [6] = biological target: T1, cathepsin K (Homo sapiens, UniProt P43235); assay: Substrate activity at recombinant human cathepsin K expressed in Escherichia coli assessed as compound cleavage at 100 uM after 2 hrs by HPLC analysis; assay type: ADME; conditions: read-out: Drug degradation
T1 sequence (P43235 whole entry): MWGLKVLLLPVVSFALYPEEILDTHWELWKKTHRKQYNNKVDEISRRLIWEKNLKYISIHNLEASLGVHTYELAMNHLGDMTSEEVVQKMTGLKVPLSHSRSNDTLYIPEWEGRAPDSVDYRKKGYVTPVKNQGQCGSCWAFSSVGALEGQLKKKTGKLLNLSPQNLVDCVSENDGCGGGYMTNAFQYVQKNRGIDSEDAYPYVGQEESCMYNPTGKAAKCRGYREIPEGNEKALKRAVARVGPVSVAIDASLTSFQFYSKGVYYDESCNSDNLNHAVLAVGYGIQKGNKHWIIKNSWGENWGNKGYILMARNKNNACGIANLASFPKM
Method in brief: (§1)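 Human procathepsin K, recombinant from E. coli, was activated for 40 min at room temperature in 50 mM NaOAc-HOAc with 200 mM NaCl, pH 4.1. Final assay had 0.2 µM enzyme in 50 mM MES pH 5.5, 2 mM EDTA, 4 mM DTT and 0.15% chondroitin sulfate. Conjugates or the standard substrate Cbz-Leu-Arg-AMC were at 100 µM. Incubation was at 37 °C with HPLC at UV 240 nm; cleavage was taken from release of 4-aminobenzyl alcohol and its DTT adduct.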

[7] = Stability in rat plasma assessed as parent compound remaining at 100 uM measured after 2 hrs by HPLC analysis (reference value: 49 to 86%); assay type: ADME, cell-free; conditions: read-out: Stability
[8] = Stability in rat serum assessed as parent compound remaining at 100 uM measured after 4 hrs by HPLC analysis (reference value: 93 to 97%); assay type: ADME, cell-free; conditions: read-out: Stability
[9] = Stability in rat serum assessed as parent compound remaining at 100 uM measured after 1 hr by HPLC analysis (reference value: 93 to 97%); assay type: ADME, cell-free; conditions: read-out: Stability
[10] = Stability in rat plasma assessed as parent compound remaining at 100 uM measured after 1 hr by HPLC analysis (reference value: 49 to 86%); assay type: ADME, cell-free; conditions: read-out: Stability
[11] = Stability in rat plasma assessed as parent compound remaining at 100 uM measured after 24 hrs by HPLC analysis (reference value: 49 to 86%); assay type: ADME, cell-free; conditions: read-out: Stability
cathepsin K [12] = biological target: T1, cathepsin K; assay: Substrate activity at recombinant human cathepsin K expressed in Escherichia coli assessed as compound cleavage at 100 uM after 1 hr by HPLC analysis; assay type: ADME; conditions: read-out: Drug degradation; method in brief: as §1
cathepsin K [13] = biological target: T2, cathepsin K (Rattus norvegicus, UniProt O35186); assay: Substrate activity at recombinant rat cathepsin K expressed in Escherichia coli assessed as compound cleavage at 100 uM after 1 hr by HPLC analysis; assay type: ADME; conditions: read-out: Drug degradation
T2 sequence (O35186 whole entry): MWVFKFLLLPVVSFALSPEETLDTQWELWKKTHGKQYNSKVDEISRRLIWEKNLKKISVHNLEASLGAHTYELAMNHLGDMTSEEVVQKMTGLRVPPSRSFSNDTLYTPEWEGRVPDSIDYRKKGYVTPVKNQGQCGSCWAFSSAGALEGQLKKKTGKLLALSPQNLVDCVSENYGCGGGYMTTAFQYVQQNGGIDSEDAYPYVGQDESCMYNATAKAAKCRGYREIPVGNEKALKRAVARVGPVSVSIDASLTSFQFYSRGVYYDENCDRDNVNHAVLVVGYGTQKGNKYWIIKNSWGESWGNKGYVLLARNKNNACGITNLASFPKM
Method in brief: (§2)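 Rat cathepsin K was recombinant, expressed in E. coli, and used at 0.2 µM final in 50 mM MES pH 5.5 with 2 mM EDTA, 4 mM DTT and 0.15% chondroitin sulfate. Conjugates or the standard substrate Cbz-Leu-Arg-AMC were at 100 µM and incubated at 37 °C. Aliquots were run by HPLC at UV 240 nm. Cleavage was calculated from the appearance of 4-aminobenzyl alcohol plus its DTT-trapped adduct.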

[14] = Stability in rat serum assessed as parent compound remaining at 100 uM measured after 24 hrs by HPLC analysis (reference value: 93 to 97%); assay type: ADME, cell-free; conditions: read-out: Stability
[15] = Stability in rat serum assessed as parent compound remaining at 100 uM measured after 2 hrs by HPLC analysis (reference value: 93 to 97%); assay type: ADME, cell-free; conditions: read-out: Stability
cathepsin K [16] = biological target: T2, cathepsin K; assay: Substrate activity at recombinant rat cathepsin K expressed in Escherichia coli assessed as compound cleavage at 100 uM after 2 hrs by HPLC analysis; assay type: ADME; conditions: read-out: Drug degradation; method in brief: as §2
cathepsin K [17] = biological target: T2, cathepsin K; assay: Substrate activity at recombinant rat cathepsin K expressed in Escherichia coli assessed as compound cleavage at 100 uM after 20 hrs by HPLC analysis; assay type: ADME; conditions: read-out: Drug degradation; method in brief: as §2
cathepsin K [18] = biological target: T1, cathepsin K; assay: Substrate activity at recombinant human cathepsin K expressed in Escherichia coli assessed as compound cleavage at 100 uM after 3 hrs by HPLC analysis; assay type: ADME; conditions: read-out: Drug degradation; method in brief: as §1

remaining at 4 h, 100 µM [5]	metabolised at 2 h, 100 µM (cathepsin K [6])	remaining at 2 h, 100 µM [7]	remaining at 4 h, 100 µM [8]	remaining at 1 h, 100 µM [9]	remaining at 1 h, 100 µM [10]	remaining at 24 h, 100 µM [11]	metabolised at 1 h, 100 µM (cathepsin K [12])	metabolised at 1 h, 100 µM (cathepsin K [13])	remaining at 24 h, 100 µM [14]	remaining at 2 h, 100 µM [15]	metabolised at 2 h, 100 µM (cathepsin K [16])	metabolised at 20 h, 100 µM (cathepsin K [17])	SMILES	other results
–	–	–	–	–	–	–	–	–	–	–	–	–	CCCCC[C@@H](/C=C/[C@H]1[C@H](O)CC(=O)[C@@H]1C/C=C\CCCC(=O)O)OC(=O)CSCCCC(P(=O)(O)O)P(=O)(O)O	t1/2 (Bone [1]): 96 to 120 h; Drug uptake (Bone [2]): 3.5%; Drug metabolism (Plasma): 15%
–	–	–	–	–	–	–	–	–	–	–	–	–	CCOC(=O)CCCCCCN1C(=O)CC[C@@H]1/C=C/[C@@H](OC(=O)Cc1ccc(COC(=O)N[C@@H](CC(C)C)C(=O)N[C@@H](CCCNC(=N)N)C(=O)Nc2ccc(COC(=O)NCCCC(O)(P(=O)(O)O)P(=O)(O)O)cc2)cc1)C(F)(F)c1ccccc1	solubility [3]: Insoluble
–	–	–	–	–	–	–	–	–	–	–	–	–	CCCCC[C@H](O)/C=C/[C@H]1[C@H](O)CC(=O)[C@@H]1C/C=C\CCCC(=O)NCCCC(O)(P(=O)(O)O)P(=O)(O)O	Drug uptake (Bone [4]): 15 %ID
90%	98%	90%	77%	89%	95%	65%	90%	5%	69%	78%	10%	52%	N=C(N)NCCC[C@H](NC(=O)[C@@H]1CCCN1C(=O)OCc1ccccc1)C(=O)Nc1ccc(COC(=O)NCCCC(O)(P(=O)(O)O)P(=O)(O)O)cc1	–
64%	75%	78%	86%	97%	78%	59%	66%	73%	70%	95%	80%	95%	CC(C)C[C@H](NC(=O)OCc1ccccc1)C(=O)N[C@@H](CCCNC(=N)N)C(=O)Nc1ccc(COC(=O)NCCCC(O)(P(=O)(O)O)P(=O)(O)O)cc1	metabolised at 3 h, 100 µM (cathepsin K [18]): 79%
